Source: ChEMBL document CHEMBL1139427, “Inhibition of IkappaB kinase-beta and anticancer activities of novel chalcone adamantyl arotinoids” (J Med Chem, 2008)
Active and inactive are the calls of the source. The calls are words filed in the database; no cut-off is given here.

How the values were obtained:
PC-3 = test: Antiproliferative activity against human PC3 cells after 48 hrs by MTT assay; type: functional, cell-based; settings: PC-3, 48 h
Procedure, shortened: (§1)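 MTT viability assay. PC-3, T-47D and MDA-MB-468 seeded at 5000/well the day before, switched to 0.5% FBS medium at treatment. Jurkat seeded at 10 000/well (10⁵ cells/mL) in RPMI with 0.5% FBS. Compound 0.125-8 µM from DMSO stocks; DMSO ≤0.1% as control. Jurkat 24 h, others 48 h. MTT 4 h at 37 °C, SDS/HCl solubilization, A595. IC50 from two experiments in triplicate.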

MDA-MB-468 [1] = test: Antiproliferative activity against estrogen-independent human MDA-MB-468 cells at 2 uM after 72 hrs by MTT assay
Jurkat [2] = test: Induction of apoptosis in human Jurkat cells assessed as enhanced DEVDase activity after 4 hrs by fluorescence enzymatic assay; type: functional, cell-based
Procedure, shortened: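 Jurkat cells (40 000/well, 10⁶ cells/mL) in RPMI with 0.5% FBS, treated 4 h (2 or 4 µM). Lysed in PIPES/NP-40 buffer 30 min at 4 °C, then diluted into HEPES/CHAPS caspase buffer with 100 µM Ac-DEVD-AFC. AFC release read every 2 min over 30 min at 37 °C (ex 390/em 510 nm). Two experiments in triplicate, mean ± SD.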

[3] = system: Retinoid X receptor RXR-alpha (Mus musculus); test: Activation of mouse RXRalpha expressed in african green monkey CV1 cells assessed as luciferase activity; settings: CV-1
[4] = target: T1, Retinoic acid receptor gamma (Homo sapiens) (UniProt P13631); test: Activity at human RARgamma expressed in african green monkey CV1 cells assessed as enhanced Gal4 transactivation activity by luciferase reporter gene assay; type: cell-based; settings: CV-1
T1 sequence (whole entry): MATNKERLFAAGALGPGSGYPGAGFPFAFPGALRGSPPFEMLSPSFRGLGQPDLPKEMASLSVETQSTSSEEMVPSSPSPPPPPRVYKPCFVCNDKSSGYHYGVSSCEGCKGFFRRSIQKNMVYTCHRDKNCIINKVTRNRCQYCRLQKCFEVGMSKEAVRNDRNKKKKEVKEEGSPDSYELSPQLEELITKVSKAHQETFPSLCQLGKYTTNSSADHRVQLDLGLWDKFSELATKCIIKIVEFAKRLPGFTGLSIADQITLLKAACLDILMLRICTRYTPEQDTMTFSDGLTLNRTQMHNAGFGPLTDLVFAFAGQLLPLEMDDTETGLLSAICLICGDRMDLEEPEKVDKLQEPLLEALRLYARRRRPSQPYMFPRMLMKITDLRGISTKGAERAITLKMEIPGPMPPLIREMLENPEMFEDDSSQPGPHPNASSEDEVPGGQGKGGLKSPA
Procedure, shortened: (§2)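 Gal4 DBD fused to human RAR LBD (α 156-462, β 149-448, γ 158-454), cotransfected into CV-1 cells (20 000/well) with UAS-luciferase and β-galactosidase vectors. 16 h later, medium with 5% charcoal-treated FBS; compound at 2 µM alone, ATRA 1 µM reference. Read after 6 h (RARα, RARβ) or 20 h (RARγ). Normalized luciferase as % of ATRA maximum; mean ± SD, ≥2 experiments in triplicate.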

Jurkat [5] = test: Antiproliferative activity against retinoid related molecule-sensitive human Jurkat cells after 24 hrs by MTT assay; type: functional, cell-based; procedure, shortened: as §1
MDA-MB-468 [6] = test: Antiproliferative activity against estrogen-independent human MDA-MB-468 cells after 48 hrs by MTT assay; type: functional, cell-based; settings: MDA-MB-468, 48 h; procedure, shortened: as §1
[7] = target: T2, Retinoic acid receptor beta (Homo sapiens) (UniProt P10826); test: Antagonist activity at human RARbeta expressed in african green monkey CV1 cells assessed as all-trans-retinoic acid-stimulated Gal4 transactivation activity by luciferase reporter gene assay; type: functional, cell-based; parameters: scale not given: the % may be the effect or the level left; settings: CV-1
T2 sequence (whole entry): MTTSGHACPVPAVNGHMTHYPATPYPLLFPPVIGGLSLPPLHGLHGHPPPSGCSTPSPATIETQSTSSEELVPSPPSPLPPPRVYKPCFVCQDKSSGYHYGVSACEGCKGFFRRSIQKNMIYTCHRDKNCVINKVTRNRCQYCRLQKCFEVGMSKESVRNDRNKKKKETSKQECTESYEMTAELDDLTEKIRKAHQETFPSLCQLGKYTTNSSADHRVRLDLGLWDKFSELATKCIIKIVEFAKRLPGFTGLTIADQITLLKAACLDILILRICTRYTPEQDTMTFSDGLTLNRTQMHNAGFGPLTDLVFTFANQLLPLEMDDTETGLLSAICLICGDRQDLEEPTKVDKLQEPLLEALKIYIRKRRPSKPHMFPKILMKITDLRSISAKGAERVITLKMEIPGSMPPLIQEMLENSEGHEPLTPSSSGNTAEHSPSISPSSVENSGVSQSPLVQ
Procedure, shortened: (§3)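 Same Gal4-RAR LBD/UAS-luciferase CV-1 transfection, 5% charcoal-treated FBS medium. Cells stimulated with 0.2 µM ATRA alone or with 2 µM compound (10-fold molar excess). Readout after 6 h (RARα, RARβ) or 20 h (RARγ). Luciferase normalized to β-galactosidase, as % of ATRA maximum; mean ± SD, ≥2 experiments in triplicate.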

MDA-MB-468 [8] = test: Antiproliferative activity against estrogen-independent human MDA-MB-468 cells by MTT assay; type: functional, cell-based; settings: TDE = time-dependent effect
Procedure, shortened: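 MDA-MB-468 cells exposed to 2 µM compound in 0.5% FBS medium for 24, 48 or 72 h. Proliferation by MTT (A595) relative to DMSO control. Experiment repeated twice with triplicate time points; one representative experiment reported.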

[9] = target: T2, Retinoic acid receptor beta (Homo sapiens); test: Activity at human RARbeta expressed in african green monkey CV1 cells assessed as enhanced Gal4 transactivation activity by luciferase reporter gene assay; type: cell-based; settings: CV-1; procedure, shortened: as §2
[10] = target: T3, Retinoic acid receptor alpha (Homo sapiens) (UniProt P10276); test: Antagonist activity at human RARalpha expressed in african green monkey CV1 cells assessed as all-trans-retinoic acid-stimulated Gal4 transactivation activity by luciferase reporter gene assay; type: functional, cell-based; settings: CV-1; procedure, shortened: as §3
T3 sequence (whole entry): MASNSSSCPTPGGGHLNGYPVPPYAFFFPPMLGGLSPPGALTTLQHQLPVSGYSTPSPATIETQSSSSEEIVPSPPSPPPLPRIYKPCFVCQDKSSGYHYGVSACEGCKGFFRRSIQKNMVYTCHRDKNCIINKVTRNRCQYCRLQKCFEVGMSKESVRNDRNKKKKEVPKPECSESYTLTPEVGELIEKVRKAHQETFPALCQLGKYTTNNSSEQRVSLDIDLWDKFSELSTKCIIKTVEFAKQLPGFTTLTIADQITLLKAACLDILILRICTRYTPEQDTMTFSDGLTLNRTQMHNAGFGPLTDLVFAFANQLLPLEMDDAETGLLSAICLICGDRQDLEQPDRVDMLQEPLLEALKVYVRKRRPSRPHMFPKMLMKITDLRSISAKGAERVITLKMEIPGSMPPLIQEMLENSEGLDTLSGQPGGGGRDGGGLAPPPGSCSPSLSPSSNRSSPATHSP

[11] = system: Retinoid X receptor RXR-alpha (Mus musculus); test: Inhibition of 9-cis-retinoic acid-mediated mouse RXRalpha activation expressed in african green monkey CV1 cells; settings: CV-1
[12] = system: Retinoid X receptor RXR-alpha (Mus musculus); test: Inhibition of LGD-1069-mediated mouse RXRalpha activation expressed in african green monkey CV1 cells; settings: CV-1
[13] = target: T1, Retinoic acid receptor gamma (Homo sapiens); test: Antagonist activity at human RARgamma expressed in african green monkey CV1 cells assessed as all-trans-retinoic acid-stimulated Gal4 transactivation activity by luciferase reporter gene assay; type: functional, cell-based; parameters: scale not given: the % may be the effect or the level left; settings: CV-1; procedure, shortened: as §3
[14] = target: T3, Retinoic acid receptor alpha (Homo sapiens); test: Activity at human RARalpha expressed in african green monkey CV1 cells assessed as enhanced Gal4 transactivation activity by luciferase reporter gene assay; type: cell-based; settings: CV-1; procedure, shortened: as §2
T47D = test: Antiproliferative activity against estrogen-dependent human T47D cells after 48 hrs by MTT assay; type: functional, cell-based; procedure, shortened: as §1
[15] = target: T4, Inhibitor of nuclear factor kappa-B kinase subunit beta (Homo sapiens, UniProt O14920); test: Inhibition of purified recombinant histidine-HA-tagged IKK-beta expressed in SF9 cells
T4 sequence (O14920 whole entry): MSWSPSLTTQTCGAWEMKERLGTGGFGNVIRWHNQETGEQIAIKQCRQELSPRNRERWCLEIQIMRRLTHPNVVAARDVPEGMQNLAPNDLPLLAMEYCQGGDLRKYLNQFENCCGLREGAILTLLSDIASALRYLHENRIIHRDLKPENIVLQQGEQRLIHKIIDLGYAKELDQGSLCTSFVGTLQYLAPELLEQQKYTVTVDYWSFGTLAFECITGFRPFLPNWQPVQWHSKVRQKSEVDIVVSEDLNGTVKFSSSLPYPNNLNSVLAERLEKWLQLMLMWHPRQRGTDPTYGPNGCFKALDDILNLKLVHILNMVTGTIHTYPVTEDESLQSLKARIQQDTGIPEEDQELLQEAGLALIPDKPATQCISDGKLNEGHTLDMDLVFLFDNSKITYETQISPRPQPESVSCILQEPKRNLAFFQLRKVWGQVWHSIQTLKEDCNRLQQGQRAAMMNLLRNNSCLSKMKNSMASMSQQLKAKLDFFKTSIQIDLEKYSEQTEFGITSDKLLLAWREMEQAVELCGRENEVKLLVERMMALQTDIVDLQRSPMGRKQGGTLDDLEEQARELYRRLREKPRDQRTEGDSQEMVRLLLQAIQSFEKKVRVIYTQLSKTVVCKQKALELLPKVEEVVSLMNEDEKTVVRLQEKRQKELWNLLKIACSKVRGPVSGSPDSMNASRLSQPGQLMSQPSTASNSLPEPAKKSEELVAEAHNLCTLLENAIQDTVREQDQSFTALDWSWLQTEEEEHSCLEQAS

[16] = target: T5, Inhibitor of nuclear factor kappa-B kinase subunit beta (Homo sapiens) (UniProt O14920); test: Inhibition of purified recombinant histidine-HA-tagged IKK-beta expressed in SF9 cells at 20 uM
T5 sequence (whole entry): T4 sequence (O14920 whole entry)
Procedure, shortened: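 (His)6-HA-IKKβ expressed in baculovirus-infected Sf9 cells and Ni-resin purified. 100 ng enzyme in MOPS pH 7.0 buffer with 5 µg GST-IκBα, 10 mM MgCl₂, 6.25 µM ATP (Km level) plus ³²P-γ-ATP. Compound (20 µM) preincubated with enzyme/substrate before ATP/Mg addition. 30 min at 30 °C, stopped with phosphoric acid, filter-bound radioactivity counted. No-enzyme background subtracted; activity as ratio to control. Two to four experiments in triplicate.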

Structure (SMILES)	IC50 (PC-3)	Activity (MDA-MB-468 [1])	Activity (Jurkat [2])	Activity [3]	Activity [4]	IC50 (Jurkat [5])	IC50 (MDA-MB-468 [6])	Activity [7]	Activity (MDA-MB-468 [8])	Activity [9]	Activity [10]	Activity [11]	Activity [12]	Activity [13]	Activity [14]	IC50 (T47D)	IC50 [15]	inhibition [16]	Activity [16]
COCCOCOc1cc(O)c(C(=O)/C=C/c2ccc(C(=O)O)cc2)cc1C12CC3CC(CC(C3)C1)C2	2.51 µM	40%	Active	inactive	inactive	1.89 µM	6.08 µM	Active	tde	inactive	Active	inactive	inactive	Active	inactive	8 µM	–	–	–
CC1(C)CC=C(C#Cc2ccccc2)c2cc(/C=C/c3ccc(C(=O)O)cc3)ccc21	–	–	–	–	–	–	–	Active	–	–	Active	–	–	Active	–	–	–	–	–
COCCOCOc1ccc(C(=O)/C=C/c2ccc(C(=O)O)cc2)cc1C12CC3CC(CC(C3)C1)C2	1.48 µM	–	Active	inactive	inactive	1.2 µM	2.11 µM	30%	tde	inactive	Active	inactive	inactive	30%	inactive	3.27 µM	7 µM	65%	–
Cc1ccc2nc(NCCN)c3ncc(C)n3c2c1	–	–	–	–	–	–	–	–	–	–	–	–	–	–	–	–	–	–	Active
